The list is not random: actives were taken first. Their share in the collection is about 1.7%.
PGE2 EP2 inh = EP2 receptor (human) inhibition; C6 glioma cells expressing human EP2, cAMP TR-FRET; cells stimulated with saturating PGE2; inhibition, % at 25 µM; 0.52% of 260,000 active; P43116;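 active means percent inhibition above 40 after rounding to a whole number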;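 further: rat C6 glioma host cells with rolipram phosphodiesterase inhibitor present; the protocol text gives 20 µM as final concentration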
Target sequence (P43116 whole entry, looked up): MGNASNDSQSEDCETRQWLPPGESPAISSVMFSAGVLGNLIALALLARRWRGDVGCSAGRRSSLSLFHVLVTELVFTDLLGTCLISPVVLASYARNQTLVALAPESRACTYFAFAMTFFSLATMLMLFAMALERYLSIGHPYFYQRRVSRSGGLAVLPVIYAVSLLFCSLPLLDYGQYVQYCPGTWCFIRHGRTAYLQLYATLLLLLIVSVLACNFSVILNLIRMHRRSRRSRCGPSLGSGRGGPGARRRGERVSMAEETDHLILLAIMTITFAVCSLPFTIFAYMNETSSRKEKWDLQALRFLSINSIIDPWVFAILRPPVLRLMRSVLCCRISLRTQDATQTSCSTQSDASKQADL
Hsp70 activator = switches on Hsp70 transcription. HeLa Hsp70 promoter luciferase reporter, luminescence; scaled: vehicle 0, proteasome-inhibitor control 100%. 0.04% of 200,000 active. activation, % at 10 µM;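 active means activation above the mean across all tested compounds plus 3 SD, cutoff set per campaign, cut at about 5.5% in these data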
Dynein cargo inh = dynein cargo transport inhibition; 3617.4 mouse cells, GR-EGFP nuclear translocation imaging; test concentration mostly 20 µM; stimulated with dexamethasone, 1 µM; hits give low values; z-score, hits read low; 0.47% of 220,000 active;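 active means plate z-score of nuclear minus cytoplasmic receptor signal below a set negative limit, without overly bright fluorescence or cell loss, cut at about -3.5 in these data, passing the limit was not always enough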;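 further: z-score of nuclear minus cytoplasmic ring GR-EGFP intensity difference per well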
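Schedule: 48 h induction, then 1 h compound, then 30 min agonist, 37 °C. Buffer or medium: tetracycline-free induction medium containing charcoal-stripped FBS. Reagent: 1.0 µM final dexamethasone stimulus. Evaluation: nuclear versus cytoplasmic GR-EGFP signal, averaged per well. Signal: high-content fluorescence imaging after fixation.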
EP2 modulator = EP2 receptor (human) modulation. P43116. EP2-expressing cells, cAMP HTRF FRET, PGE2 co-stimulation. 0.83% of 260,000 active. induction, % at 25 µM;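 active means compounds whose cAMP rise, as percent of the full-agonist control response, exceeds 60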;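 further: rat C6 glioma line stably carrying human EP2 under a CMV promoter; the protocol text gives 20 µM as final concentration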
Dynein inh conf = dynein cargo transport inhibition, confirmation. shares compounds with Dynein cargo inh. 3617.4 GR-EGFP nuclear translocation imaging, dexamethasone-induced. calls only at 20 µM. 69% of 1,000 active. AID 463116;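 active means inhibition of receptor movement into the nucleus at or above a set limit in both runs, with normal cell brightness and cell count; inconclusive means limit reached in only one run, brightness and count normal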;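 further: dexamethasone at 1 µM final in well for 30 min; nuclear minus cytoplasmic GR-EGFP mean intensity difference in channel 2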
Numbers stand for hits; n = inactive; u = inconclusive; x = not tested or not shown; + = active, no number; ! = a repeat was not active.

SMILES | PGE2 EP2 inh | Hsp70 activator | Dynein cargo inh | EP2 modulator | Dynein inh conf
Cc1cc(C)cc(N(C(=O)Cc2cccs2)C(C(=O)NC2CCCCC2)c2cccnc2)c1 (configuration not stated) | n | x | x | n | x
CCN(CC)CCCNC(=O)c1ccc2c(Cl)c3c(nc2c1)CCCC3 | n | n | -3.9 | n | +
Cc1ccc(/C=C2\CCC3=C2OC(N)=C(C#N)C3c2ccc(C)cc2)cc1 (configuration not stated) | n | n | n | n | n
CC[N+](CC)(CC)Cc1cc2ccccc2o1 | n | x | x | n | x
CC1CCN(CC(CS(=O)(=O)c2ccc([N+](=O)[O-])cc2)N2CCC(C)CC2)CC1 (configuration not stated) | n | x | -4.7 | n | +
CC[n+]1ccccc1/C=C/c1ccc(N(C)C)cc1 | n | n | n | n | x
O=C(CN1C(=O)N2CCN=C2c2ccccc21)N1CCCC1 | n | x | x | n | x
N#Cc1ccc2nc(N)[nH]c2c1 | n | x | x | n | x
CCCCc1c(C)c(C#N)c2nc3ccccc3n2c1Cl | n | n | -5.2 | n | +
Cc1cc(C)c(S(=O)(=O)ON2C(=O)c3ccccc3C2=O)cc1C | n | n | -6.1 | n | +
COc1ncccc1C1(O)CC2CCC(C1)N2C(=O)c1ccc(Cn2cc(Cl)cn2)o1 (configuration not stated) | x | x | x | n | x
Cc1ccc(NC(=O)c2ccco2)c(NC(=O)c2ccccc2)c1 | n | x | x | n | x
Cc1nn(CC(=O)N2CCC3(CC2)NC(=O)c2cccnc2N3C)c(=O)c2ccccc12 | n | x | x | n | x
CCCn1c(SCCC(=O)OCC)nc2c1c(=O)n(C)c(=O)n2C | n | x | x | n | x
CN(C)CCCN(C(=O)CCOc1ccccc1)c1nc2ccc(F)cc2s1 | n | n | -3.5 | n | n
CCCSc1nc2sc3c(c2c(=O)n1CC)CC(C)(C)OC3 | n | x | n | n | x
Cc1ccc(C2C3CSCC=C3C(C#N)=C(N)C2(C#N)C#N)cc1 (configuration not stated) | n | n | -4.1 | n | n
COC(=O)c1cc(=O)n(Cc2ccc(F)cc2)c(=Nc2ccccc2)s1 | n | x | -4.6 | n | +
CCc1cc(OCCCCNCc2ccccc2)ccc1Cl | n | n | -6.9 | n | n
O=C(Cn1ncc(Cl)c(Cl)c1=O)N1CCN(Cc2ccccc2)CC1 | n | n | -5 | n | +
O=C(CCl)Nc1cc(-c2ccccc2)nn1-c1ccccc1 | n | n | -4.85 | n | +
Cc1ccccc1-n1sc2cc(F)ccc2c1=O | n | n | -4.8 | n | +
COc1ccc(NC(=O)CSc2nc3cc4c(cc3cc2C#N)OCCO4)cc1 | n | x | x | n | x
CC(=O)/C=C/n1c(=S)oc2ccccc21 | n | n | -4.07 | n | +
O=C(/C=C/c1ccccn1)c1cc(Br)ccc1O | n | x | -4.82 | n | +
SMILES | PGE2 EP2 inh | Hsp70 activator | Dynein cargo inh | EP2 modulator | Dynein inh conf
COc1cccc(OCC2CCCN(S(=O)(=O)c3ncn[nH]3)C2)c1 (configuration not stated) | n | x | x | n | x
O=[N+]([O-])/C=C/c1cn(Cc2ccc(F)cc2)c2ccccc12 | n | n | -3.9 | n | +
O=C(Cn1nc(C(F)(F)F)c2c1CCCC2)N1CCCCCC1 | n | x | x | n | x
CCOc1ccc(S(=O)(=O)Nc2nc3ccccc3nc2N2CCN(C)CC2)cc1 | n | n | n | n | x
COc1ccccc1S(=O)(=O)c1ccccc1[N+](=O)[O-] | n | n | n | n | x
C/C(=N\Nc1cc(C)nc(-c2ccccc2O)n1)c1ccccc1 | n | n | n | n | x
COc1ccc(-c2nnn(CC(=O)Nc3cc(C(F)(F)F)ccc3Cl)n2)cc1OC | n | x | x | n | x
CCC(=O)OC1(C)C(=O)C2=COC(c3ccc(OC)cc3)=CC2=C(Br)C1=O (configuration not stated) | n | x | n | n | x
CCn1c2cc(C)sc2c2cnn(CC(=O)N3CC(C)CC(C)C3)c(=O)c21 (configuration not stated) | x | x | x | n | x
CCOC(=O)c1c(-c2ccc(C)o2)csc1NC(=S)NC(=O)N(C)C | n | n | -3.83 | n | n
COC(=O)c1ccc(C2C(C(C)=O)=C(O)C(=O)N2CCc2c[nH]c3ccccc23)cc1 (configuration not stated) | n | x | x | n | x
CCOP(=O)(OCC)c1nc(-c2ccc(OC)cc2)oc1N1CCOCC1 | n | x | n | n | x
COc1cccc(N=c2oc3cc(O)ccc3cc2C(=O)Nc2nccs2)c1 | n | x | x | n | x
Cc1ccc2cc(CN(CC3CCCO3)C(=S)NCc3ccco3)c(=O)[nH]c2c1 (configuration not stated) | n | n | -3.55 | n | n
COc1cc(NC(=O)Cn2ncc(Cl)c(Cl)c2=O)c(C)cc1[N+](=O)[O-] | n | n | -3.8 | n | +
Cc1ccnc(SCc2cc(=O)c(OC(=O)c3cc([N+](=O)[O-])ccc3Cl)co2)n1 | n | n | -4.68 | n | +
O=S(=O)(c1ccccc1)c1ncc(C(F)(F)F)cc1Cl | n | n | -6.39 | n | +
COc1ccc(-c2cc(C(F)(F)F)nc(S(=O)(=O)CCCC(=O)Nc3cccc(O)c3)n2)cc1OC | n | n | -5.6 | n | +
Cc1ccc2[nH]c(=O)c(CN(Cc3cccnc3)Cc3nnnn3Cc3ccco3)cc2c1 | n | x | x | n | x
O=C(Cn1ncc(Cl)c(Cl)c1=O)N1CCOCC1 | n | n | -4.2 | n | +
N#C/C(=C\c1cccc([N+](=O)[O-])c1)C(=O)NCc1ccc(Cl)cc1 | n | n | -6.8 | n | +
CCc1ccc(-c2nc(N)sc2CC(=O)O)cc1 | n | x | x | n | x
NC(=O)c1ccc(NC(=O)CSC2=Nc3ccccc3C3CC=NN23)cc1 (configuration not stated) | n | n | -4.2 | n | n
O=c1c2cn[nH]c2nc(SCc2cc(=O)n3cc(Br)ccc3n2)n1-c1ccc(Br)cc1 | n | n | n | n | x
CCc1ccc(NC(=O)CN2C(=O)C(C)(C)Oc3ccc(C(=O)NC4CCCC4)cc32)cc1 | n | x | x | n | x
SMILES | PGE2 EP2 inh | Hsp70 activator | Dynein cargo inh | EP2 modulator | Dynein inh conf
Cc1ccc(S(=O)(=O)n2nc(C)cc2C)cc1 | n | n | n | n | x
Cc1ccc(Cn2c(SCC(=O)N3CCC(C)CC3)nc3c2c(=O)n(C)c(=O)n3C)cc1 | n | x | x | n | x
Cc1ccc(-c2nc3cc(N)ccc3o2)cc1 | x | n | n | n | x
O=c1oc(-c2ccco2)nc2ccccc12 | n | n | -3.6 | n | n
O=C(Oc1oc(-c2ccco2)nc1C=Nc1ccccc1)c1ccoc1 | n | n | -4.04 | n | +
COc1ccc([N+](=O)[O-])c(S(=O)(=O)c2ccc(Cl)cc2)n1 | n | x | -4.95 | n | +
CC(C)CC(=O)/C=C/n1c(=S)oc2ccccc21 | n | n | -3.96 | n | +
COc1cccc(C2CC(C(F)(F)F)n3nc(C(=O)NCc4cccnc4)cc3N2)c1 (configuration not stated) | n | n | -3.59 | n | n
CCC1(C)CC2(CCCN(CCC(=O)c3ccccc3)C2)CCO1 (configuration not stated) | 81! | n | -3.8 | n | n
